An excerpt weighted towards active compounds, which were near 3.5% of everything screened.
MrgX1 antag – human MrgX1 receptor antagonism, primary screen; MRGX1-HEK293 calcium flux, Fluo-4, BAM8-22 antagonism; active compounds read low; B-score at 10 µM; Q96LB2; actives 1.3% (n = 310,000);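 active = calcium-response B-score plate-corrected more than 3 library SD below zero, starting fluorescence within 5 deviations, no agonist response on first addition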;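 note: peak minus trough fluorescence over baseline after final BAM8-22 challenge near maximal dose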
Target sequence (Q96LB2 whole entry, looked up): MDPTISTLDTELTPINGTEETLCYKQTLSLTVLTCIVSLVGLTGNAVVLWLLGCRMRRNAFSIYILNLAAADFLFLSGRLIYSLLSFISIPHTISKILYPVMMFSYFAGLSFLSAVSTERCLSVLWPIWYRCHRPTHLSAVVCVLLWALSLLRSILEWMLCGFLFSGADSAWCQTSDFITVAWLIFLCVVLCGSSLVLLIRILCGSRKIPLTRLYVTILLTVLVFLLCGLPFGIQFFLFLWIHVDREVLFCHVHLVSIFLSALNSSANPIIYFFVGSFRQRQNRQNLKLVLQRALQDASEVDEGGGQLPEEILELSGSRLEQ
RGS4 act – RGS4 potentiation or activation. HEK293 M3R/inducible RGS4, carbachol calcium flux Fluo4; active compounds read low. B-score at 10 µM. actives 0.92% (n = 310,000). AID 463111;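 active = B-score of the integrated calcium signal more than 4 SD below the library mean, with starting fluorescence not abnormally high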;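 note: negative B-score means reduced calcium response which marks RGS4 activation or potentiation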
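Material: Inducible-RGS4 HEK293 cells carrying M3 receptor; also added: carbachol at ECmax as muscarinic agonist stimulus; incubation: compound preincubation 20 min at room temperature before agonist; signal: Fluo4-AM (2 µM) calcium-flux fluorescence, kinetic read; measure: integrated calcium ratio converted to B score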
MrgX1 ag – human MrgX1 receptor agonism, primary screen; B-score at 10 µM; AID 588627; Q96LB2; actives 0.44% (n = 310,000); MrgX1-HEK293 cells, Fluo-4 calcium fluorescence, agonist mode; active compounds read high;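 active = calcium response B-score plate-corrected fluorescence ratio at least 3 library SD, with starting fluorescence B-score inside 5 SD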
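Test system: HEK293 cells stably expressing human MrgX1 receptor; Input: fifteen thousand cells per well; Dosing: compound delivered in addition one of three; Schedule: overnight seeding, then 1 h dark dye loading; Technique: Fluo-4 NW calcium fluorescence; Measure: B-scored fluorescence response ratio; Controls: positive and negative controls per plate.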
MrgX1 PAM – allosterically activates human MrgX1 receptor signaling; Q96LB2; MrgX1-HEK293, Fluo-4 calcium flux, FDSS; active compounds read high; B-score at 10 µM; actives 0.63% (n = 310,000); AID 588675;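 active = plate-corrected calcium response at least 3 library SD above typical, normal starting fluorescence, not activating the receptor alone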;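 note: compound read alongside a low EC10 to EC30 dose of BAM8-22 agonist; peak minus trough fluorescence over baseline measured at the second addition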
RGS4 block – inhibitors of human RGS4; HEK293 M3R/RGS4 inducible, Fluo-4 calcium flux; active compounds read high; triggered by carbachol at its EC20; B-score at 10 µM; actives 0.45% (n = 310,000); AID 463165;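 active = B-score, a plate-corrected calcium signal, over three deviations above library mean, with baseline fluorescence within five deviations of library mean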;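 note: RGS4 expression induced by doxycycline in cells with stable M3 receptor; B-score is computed from the integrated fluorescence ratio over baseline after carbachol; higher B-score means a larger calcium signal and so more RGS4 inhibition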
Target sequence (P49798 whole entry, looked up): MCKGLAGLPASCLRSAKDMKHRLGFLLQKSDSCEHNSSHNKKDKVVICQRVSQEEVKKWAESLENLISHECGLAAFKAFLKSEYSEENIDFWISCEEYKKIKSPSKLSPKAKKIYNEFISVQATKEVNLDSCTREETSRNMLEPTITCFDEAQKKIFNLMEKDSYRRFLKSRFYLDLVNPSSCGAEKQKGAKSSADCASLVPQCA
Each line names hits and unclear results; the compound was inactive in the other large screens.

CN(C1CCCCC1)S(=O)(=O)c1ccc2c(c1)c(=O)c(C(=O)NCCN1CCCC1)cn2C	MrgX1 antag -4.6
O=C(CNC(=O)C(c1ccccc1)c1ccccc1)N/N=C/c1ccc(O)cc1O	MrgX1 antag -5.7
Cc1ccc(C)c(S(=O)(=O)N2CCN(C(=O)Cn3[nH]c(=O)c4ccccc4c3=O)CC2)c1	none
Cc1cc(C(=O)COC(=O)CC2Sc3ccccc3NC2=O)c(C)n1-c1cccc(C(F)(F)F)c1 (stereo not drawn)	RGS4 act -8.2
CC1CCCCN1C(=O)CCS(=O)(=O)c1cccc2nonc12 (stereo not drawn)	none
Cc1ccc(O)c(C2=NNC(c3ccc(Cl)cc3)C2)c1 (stereo not drawn)	none
CC1CCN(CC(CS(=O)(=O)c2ccc([N+](=O)[O-])cc2)N2CCC(C)CC2)CC1 (stereo not drawn)	MrgX1 antag -5.2
N#CC(c1ccc(Cl)cc1)c1ccc2c(C(F)(F)F)cc(C(F)(F)F)nc2n1 (stereo not drawn)	RGS4 act -8.1
O=C(Nc1ccc(S(=O)(=O)NC2=NCCCCC2)cc1)c1ccc(C(F)(F)F)cc1	none
CCCC(=O)N1CCN(c2ccc(NC(=O)c3cccs3)cc2Cl)CC1	none
COc1ccc(C(=O)COC(=O)C(CCSC)NS(=O)(=O)c2ccc(Cl)cc2)cc1 (stereo not drawn)	none
COc1cc(/C=C2\C(=O)NN(c3ccc(C)cc3)C2=O)cc([N+](=O)[O-])c1O	none
O=C(N/N=C/c1c(O)ccc2ccccc12)c1cccnc1	MrgX1 antag -7.6
Cc1sc2ncnc(NCC(O)c3ccc([N+](=O)[O-])cc3)c2c1C (stereo not drawn)	MrgX1 antag -5
O=S(=O)(c1ccc2ccccc2c1)N(CC(O)CN1CCOCC1)c1ccccc1 (stereo not drawn)	none
O=C(NCC1CCCCC1)c1cccc(-c2ccc(O)cc2)c1	none
C(=Nc1cccc2c(N=Cc3ccco3)cccc12)c1ccco1	MrgX1 ag 39
O=C(Nc1ccncc1)c1cc(-c2cccc(Br)c2)nc2ccccc12	none
O=C(Nc1nnc(S(=O)(=O)N2CCCCC2)s1)c1cccc(Br)c1	none
O=C(Cn1[nH]c(=O)c2ccccc2c1=O)OCC(=O)c1ccc(Br)cc1	none
CC(=O)NC(Cc1cccc(C)c1)C(=O)NC1CCN(c2ncccc2[N+](=O)[O-])CC1 (stereo not drawn)	MrgX1 antag -4.7
CCOc1cc(/C=N/Nc2nc(-c3cccc(S(=O)(=O)N4CCCC4)c3)cs2)ccc1O	RGS4 act -8.8
Fc1ccc2[nH]c3c(N4CCN(C5CCCCC5)CC4)ncnc3c2c1	RGS4 act -7.6
O=C(CSc1ccc(-c2nc3ccccc3[nH]2)cn1)Nc1ccc(S(=O)(=O)N2CCCC2)cc1	RGS4 act -7.1
Cc1ccc(CNc2ccc3c(c2)OCO3)cc1	MrgX1 ag 29
CCOc1ccc(S(=O)(=O)N2CCC(C(=O)N3CCN(c4ccccc4F)CC3)CC2)cc1C	RGS4 act -7.2
Cc1cccc(C)c1C(OCCN(C)C)C1CCCCC1 (stereo not drawn)	RGS4 act -7.4
CC(NC(=O)/C=C/c1ccco1)c1nc2ccccc2n1Cc1c(Cl)cccc1Cl (stereo not drawn)	none
O=C(N/N=C/c1ccoc1)c1cccc(OC(F)(F)C(F)F)c1	none
CCN(CC)P(=O)(Nc1ccccc1Br)c1ccc(N(C)C)cc1NC(=O)c1ccco1 (stereo not drawn)	none
CCN1/C(=C/C(C)=C/c2sc3ccccc3[n+]2CC)Sc2ccccc21	MrgX1 antag -6.4
Cc1ccc(CCNC(=O)CSCc2ccc(F)cc2)cc1	none
CCCCCCN(C(=O)CCCCCN1C(=O)NC(c2ccc(-c3ccccc3)cc2)C(C(=O)OCc2ccccc2)=C1C)C(C)C(=O)NCCCC (stereo not drawn)	MrgX1 antag -4.59
O=C(NC(Nc1nc2ccc([N+](=O)[O-])cc2s1)(C(F)(F)F)C(F)(F)F)c1ccccc1Cl	MrgX1 antag -5.5
CCOC(=O)c1ccc(NC(=O)N2CCN(c3ccccn3)CC2)cc1	RGS4 act -7.1
O=c1c2ccccc2nc(COc2ccccc2)n1/N=C/c1ccc(O)c(O)c1	RGS4 act -7.7
CC(CCCN(C)C)C(Cc1ccccc1)c1ccccc1 (stereo not drawn)	RGS4 act -7.81
O=S(=O)(c1ccc(Cl)cc1)N1CCN(Cc2c[nH]c3ccccc23)CC1	RGS4 act -7.5
CN=C(NC1CCCCC1)c1ccc(Cl)cc1	none
C/C(CC(=O)Nc1ccc(F)cc1F)=N\NC(=O)C(=O)N1CCCCC1	none
Cn1c(SCC(=O)NCC2CCCO2)nc2c(c1=O)SCC2 (stereo not drawn)	none
CCOC(=O)C1CCCN(C(=O)c2ccc(-c3ccc([N+](=O)[O-])cc3)o2)C1 (stereo not drawn)	RGS4 act -9
O=C(NCCN1CCOCC1)C1CCN(c2ncnc3c2sc2cccc(F)c23)CC1	none
Cc1cccc(-n2c(C)cc(/C=C3\NC(=O)NC3=O)c2C)c1	none
O=C(O)Cn1cc(/C=C/[N+](=O)[O-])c2ccccc21	none
N#C/C(=C/c1ccc(N2CCCCC2)o1)C(=O)Nc1ccc(Cl)cc1	MrgX1 antag -7.8
O=c1c2ccccc2nc2ccc(NCc3cccs3)nn12	none
Oc1c(Cl)cc(Cl)cc1/C=N/Nc1ncc(Br)cn1	none
Cc1cc(CNC(=O)COC(=O)c2ccc(Cl)c(N)c2)cc(C)c1O	none
CC(=O)Nc1ccc(NCN2C(=O)C3C4CCC(C4)C3C2=O)cc1 (stereo not drawn)	none
COc1cccc(CN(C)C(=O)c2cc(-c3cccs3)nc3ccccc23)c1	RGS4 act -9.1
COC1(OC)C(/C=C/c2ccc(Cl)cc2)C(C#N)(C#N)C1(OC)OC (stereo not drawn)	MrgX1 PAM 8.5
CN(C)CCCN1C(=O)C(O)=C(C(=O)c2cccs2)C1c1cccc([N+](=O)[O-])c1 (stereo not drawn)	MrgX1 PAM 6.6
Nc1ccc(-c2nc3ccc([N+](=O)[O-])cc3[nH]2)cc1	none
COC(=O)Cn1c(=NC(=O)c2nc3ccccc3s2)sc2cc(S(C)(=O)=O)ccc21	MrgX1 antag -5.2
Cc1ccc(C)c(NC(=O)C2CC3c4ccccc4C2c2ccccc23)c1 (stereo not drawn)	MrgX1 antag -5.5
COc1cc(OC)c(C(=O)Nc2ccc(C(=O)c3ccccc3)cc2)cc1OC	RGS4 act -7.2
CC1CCN(CC(=O)Nc2ccc(N3CCCCCC3)cc2)CC1	RGS4 act -7
O=C(COc1ccccc1)NC(=S)Nc1cccc2cc(O)ccc12	none
CCOc1ccc(-c2nc(C#N)c(NCc3ccco3)o2)cc1	none
Cc1ccccc1OCC(=O)N/N=C/c1ccc2c(c1)OCCO2	MrgX1 PAM 6.5
Cc1ccc2nc(/C(C#N)=C/c3ccc(O)c(O)c3)[nH]c2c1	MrgX1 ag 35
CN(C)CCOc1ccc2ccccc2c1	none

Source: PubChem
